The source made the active and inactive calls. The rule behind the calls is not given here. A value given as a limit tells only on which side of the number the result lay.

Test [1] is filed under the species Rattus norvegicus. Nature of the test: Displacement of [3H]kainic acid from kainate receptor in rat cortical membrane. The test is classed as cell membranes. An outline of the steps: (§1)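 Native rat brain membranes prepared per Ransom and Stec. Competition binding with 5 nM [3H]AMPA or 5 nM [3H]KA. Three independent experiments, mean ± SEM.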
On the technique in general: Loss of bound radioactivity is the signal in a displacement assay; it reports binding, not function.

Test [2] has as its target Glutamate NMDA receptor (Rattus norvegicus) (UniProt P35439+Q00959+Q00960+Q00961+Q62645+Q8VHN2+Q9R1M7). Nature of the test: Displacement of [3H]CGP39653 from NMDA receptor in rat cortical membrane. The format is cell membranes. An outline of the steps: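 Rat brain membranes prepared per Ransom and Stec. Binding at the NMDA site measured with 2 nM [3H]CGP 39653. Three independent experiments, mean ± SEM.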

In test [3] the target is T1, Glutamate receptor ionotropic, kainate 1 (Rattus norvegicus, UniProt P22756). The test is described as follows: Displacement of [3H]SYM2081 from rat recombinant iGluR5-1b expressed in baculovirus-infected insect Sf9 cells. The method, boiled down:
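Recombinant rat iGluR5(Q)1b expressed in Sf9 insect cells via baculoviral infection; competition binding against [3H]-SYM 2081 radioligand. Values from three independent experiments, expressed as mean ± SEM.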

Test [4] has as its target Glutamate receptor ionotropic, kainate 2 (Rattus norvegicus) (UniProt P42260). Nature of the test: Displacement of [3H]SYM2081 from rat recombinant iGluR6 expressed in baculovirus-infected insect Sf9 cells. An outline of the steps:
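Recombinant rat iGluR6(V,C,R) expressed in baculovirus-infected Sf9 insect cells. Competition binding against [3H]-SYM 2081 radioligand. Three independent experiments, mean ± SEM.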

Test [5] has as its target Glutamate receptor 2 (Rattus norvegicus, UniProt P19491). The test is described as follows: Displacement of [3H]AMPA from wild type rat GluR2 S1S2 ligand binding core.
Test [6] addresses T1, Glutamate receptor ionotropic, kainate 1. Nature of the test: Displacement of [3H]S-glutamate from rat GluR5 S1S2 ligand binding core expressed in Escherichia coli (DE3).
Test [7] can be described thus: Displacement of [3H]AMPA from AMPA receptor in rat cortical membrane. The test is classed as cell membranes. An outline of the steps:
as §1

Sequence of Glutamate receptor ionotropic, kainate 2 (Rattus norvegicus) (P42260 whole entry): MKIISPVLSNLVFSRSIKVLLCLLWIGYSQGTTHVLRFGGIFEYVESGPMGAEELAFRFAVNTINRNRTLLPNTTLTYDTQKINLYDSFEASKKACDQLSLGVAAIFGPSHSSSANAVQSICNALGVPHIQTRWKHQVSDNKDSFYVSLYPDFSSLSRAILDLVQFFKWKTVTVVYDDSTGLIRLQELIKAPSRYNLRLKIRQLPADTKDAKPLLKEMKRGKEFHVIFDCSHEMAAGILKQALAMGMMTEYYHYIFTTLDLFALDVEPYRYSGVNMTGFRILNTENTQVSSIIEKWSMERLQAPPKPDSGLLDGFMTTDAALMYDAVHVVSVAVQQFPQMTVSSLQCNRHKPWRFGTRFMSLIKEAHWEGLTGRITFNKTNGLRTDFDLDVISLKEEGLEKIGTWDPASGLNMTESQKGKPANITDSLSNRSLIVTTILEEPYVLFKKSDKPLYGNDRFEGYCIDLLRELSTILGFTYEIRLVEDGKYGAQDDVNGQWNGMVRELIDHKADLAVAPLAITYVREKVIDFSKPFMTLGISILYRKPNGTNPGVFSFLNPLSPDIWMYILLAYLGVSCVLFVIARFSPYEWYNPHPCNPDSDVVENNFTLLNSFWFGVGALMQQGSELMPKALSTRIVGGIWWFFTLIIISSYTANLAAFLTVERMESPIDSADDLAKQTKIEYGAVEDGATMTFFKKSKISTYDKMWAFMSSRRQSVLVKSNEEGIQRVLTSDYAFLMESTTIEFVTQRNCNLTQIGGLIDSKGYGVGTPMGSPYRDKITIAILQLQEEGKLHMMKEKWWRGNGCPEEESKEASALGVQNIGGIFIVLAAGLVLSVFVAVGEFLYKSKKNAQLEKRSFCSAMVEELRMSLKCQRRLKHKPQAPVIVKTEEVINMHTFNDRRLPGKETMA
T1 sequence (P22756 whole entry): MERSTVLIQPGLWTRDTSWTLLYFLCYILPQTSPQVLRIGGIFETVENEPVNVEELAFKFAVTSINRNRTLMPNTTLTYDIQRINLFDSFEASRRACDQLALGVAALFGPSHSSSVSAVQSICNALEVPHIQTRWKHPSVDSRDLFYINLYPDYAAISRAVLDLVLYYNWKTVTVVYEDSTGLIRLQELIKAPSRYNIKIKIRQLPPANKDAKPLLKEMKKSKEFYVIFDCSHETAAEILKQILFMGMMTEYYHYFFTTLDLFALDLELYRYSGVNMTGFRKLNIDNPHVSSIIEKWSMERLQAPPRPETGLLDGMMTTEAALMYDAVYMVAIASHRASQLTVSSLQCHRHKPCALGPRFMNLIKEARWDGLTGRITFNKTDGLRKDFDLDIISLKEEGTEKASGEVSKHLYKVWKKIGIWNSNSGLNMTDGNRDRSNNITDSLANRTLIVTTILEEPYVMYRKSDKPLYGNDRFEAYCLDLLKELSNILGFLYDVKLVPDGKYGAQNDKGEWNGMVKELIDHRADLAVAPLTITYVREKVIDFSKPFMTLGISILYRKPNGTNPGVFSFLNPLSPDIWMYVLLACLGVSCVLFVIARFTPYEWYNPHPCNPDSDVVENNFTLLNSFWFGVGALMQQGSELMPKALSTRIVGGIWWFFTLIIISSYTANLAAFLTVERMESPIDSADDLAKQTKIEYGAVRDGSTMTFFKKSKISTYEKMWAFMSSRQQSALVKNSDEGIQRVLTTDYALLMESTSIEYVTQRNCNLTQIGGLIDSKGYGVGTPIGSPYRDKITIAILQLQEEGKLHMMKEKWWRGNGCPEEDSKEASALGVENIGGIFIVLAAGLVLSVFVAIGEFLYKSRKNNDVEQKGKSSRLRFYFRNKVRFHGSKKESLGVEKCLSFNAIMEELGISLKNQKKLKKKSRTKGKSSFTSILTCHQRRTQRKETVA
Sequence of Glutamate receptor 2 (P19491 whole entry): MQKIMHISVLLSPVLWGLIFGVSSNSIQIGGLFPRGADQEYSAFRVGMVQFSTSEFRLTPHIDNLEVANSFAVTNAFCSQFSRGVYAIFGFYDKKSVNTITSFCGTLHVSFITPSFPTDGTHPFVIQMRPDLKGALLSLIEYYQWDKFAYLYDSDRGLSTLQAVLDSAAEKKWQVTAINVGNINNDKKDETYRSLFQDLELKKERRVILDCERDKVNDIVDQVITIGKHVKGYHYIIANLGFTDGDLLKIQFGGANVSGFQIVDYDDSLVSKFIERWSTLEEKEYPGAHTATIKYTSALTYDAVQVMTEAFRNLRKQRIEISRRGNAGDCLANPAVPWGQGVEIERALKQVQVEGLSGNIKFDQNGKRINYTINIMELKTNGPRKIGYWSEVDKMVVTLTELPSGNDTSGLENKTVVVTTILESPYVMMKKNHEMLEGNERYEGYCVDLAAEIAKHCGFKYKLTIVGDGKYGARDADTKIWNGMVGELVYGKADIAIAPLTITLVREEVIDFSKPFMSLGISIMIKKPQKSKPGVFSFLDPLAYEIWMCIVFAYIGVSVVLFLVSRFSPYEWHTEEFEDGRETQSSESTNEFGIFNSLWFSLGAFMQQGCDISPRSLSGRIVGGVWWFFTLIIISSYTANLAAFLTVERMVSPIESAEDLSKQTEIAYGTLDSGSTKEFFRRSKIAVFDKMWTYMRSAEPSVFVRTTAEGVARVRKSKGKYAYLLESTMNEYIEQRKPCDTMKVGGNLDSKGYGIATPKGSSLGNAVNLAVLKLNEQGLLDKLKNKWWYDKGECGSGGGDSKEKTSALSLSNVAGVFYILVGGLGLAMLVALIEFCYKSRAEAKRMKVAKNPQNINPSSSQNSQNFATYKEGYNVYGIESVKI

By Ki is commonly meant a measure of affinity in units of concentration, obtained from inhibition or displacement. Turning to `N[C@H](Cc1cccc(-c2cccc(C(=O)O)c2)c1)C(=O)O`, the outcome in test [1], in test [2] and in test [4] was inactive. Also, in test [3], the Ki is more than 1000 µM.
What is called Kd is a measure of binding affinity in units of concentration. Low values mean tighter binding, high ones weaker binding. Take `N[C@@H](Cn1ccc(=O)n(Cc2ccccc2C(=O)O)c1=O)C(=O)O`: the outcome in test [1], in test [2] and in test [4] was inactive. Moreover, the Kd in test [5] came to 146 µM; in test [6] it was 3.94 µM.
A word on the IC50: it is the concentration needed to halve the response being measured. High values mean a need for much substance, low ones inhibition by little substance. On to `NC(Cc1cc(Cl)c(Cl)c(-c2ccc(-c3nnn[nH]3)cc2)c1)C(=O)O` (racemic), for which the outcome in test [1], in test [2] and in test [4] was inactive. Also, the IC50 in test [7] was more than 100 µM. The inhibitory constant (Ki) in test [3] is more than 100 µM.
With `NC(Cc1cc(Cl)c(Cl)c(-c2ccc([N+](=O)[O-])cc2)c1)C(=O)O` (racemic), the outcome in test [1], in test [2] and in test [4] was inactive. Further, the IC50 in test [7] was more than 100 µM. For the same compound, the Ki in test [3] is more than 100 µM.
For `NC(Cc1cc(Cl)c(Cl)c(-c2ccc(C(=O)O)cc2)c1)C(=O)O` (racemic), the outcome in test [1], in test [2] and in test [4] was inactive. In addition, the IC50 in test [7] amounted to 42 µM. In addition, the Ki in test [3] was more than 100 µM.
Take `NC(Cc1cccc(Cc2ccccc2C(=O)O)c1)C(=O)O` (racemic): the result in test [1], in test [2] and in test [4] was inactive. For the same compound, in test [7], the concentration for half-maximal inhibition (IC50) is more than 100 µM. For the same compound, the Ki in test [3] is not below 100 µM.
`CC(C)(C)c1onc(OCP(=O)(O)O)c1C[C@H](N)C(=O)O`: the result in test [1], in test [2] and in test [4] was inactive. In test [7], this compound yielded a 50% inhibitory concentration (IC50) of 16 µM. For the same compound, the inhibitory constant (Ki) in test [3] is 2.9 µM.
Consider `NC(Cc1cccc(-c2cccc(CC(=O)O)c2)c1)C(=O)O` (racemic), for which the result in test [1], in test [2] and in test [4] was inactive. Besides, the IC50 in test [7] is more than 100 µM. The Ki in test [3] is not below 100 µM.
In the case of `NC(Cc1cccc(-c2ccccc2C(=O)O)c1)C(=O)O` (racemic), the result in test [1], in test [2] and in test [4] was inactive. The compound also showed an IC50 in test [7] of more than 100 µM. Also, the Ki in test [3] is more than 100 µM.
As for `NC(Cc1cc(Cl)c(Cl)c(-c2cccc(C(=O)O)c2)c1)C(=O)O` (racemic), the outcome in test [1], in test [2] and in test [4] was inactive. Moreover, in test [7], the IC50 is more than 100 µM. The Ki in test [3] amounted to 2.8 µM.
For `NC(Cc1cc(Cl)c(Cl)c(-c2ccc(O)cc2)c1)C(=O)O` (racemic), the result in test [1], in test [2] and in test [4] was inactive. In test [7], this compound displayed an IC50 of 33 µM. Also, the Ki in test [3] was more than 100 µM.
On to `NC(Cc1cccc(-c2ccc(C(=O)O)cc2)c1)C(=O)O` (racemic), for which the outcome in test [1], in test [2] and in test [4] was inactive. In test [7], the IC50 is 41 µM. The Ki in test [3] is more than 100 µM.
As to `NC(Cc1cc(Cl)c(Cl)c(-c2ccccc2C(=O)O)c1)C(=O)O` (racemic), the result in test [1], in test [2] and in test [4] was inactive. Besides, in test [7], the IC50 was more than 100 µM. Moreover, the Ki in test [3] was more than 100 µM.
With `NC(Cc1cc(Cl)c(Cl)c(-c2cccc([N+](=O)[O-])c2)c1)C(=O)O` (racemic), the result in test [1], in test [2] and in test [4] was inactive. The IC50 in test [7] was more than 100 µM. Also, the inhibition constant (Ki) in test [3] was more than 100 µM.
For `NC(Cc1cc(Cl)c(Cl)c(-c2ccccc2-c2nnn[nH]2)c1)C(=O)O` (racemic), the outcome in test [1], in test [2] and in test [4] was inactive. Besides, the IC50 in test [7] is more than 100 µM. Besides, in test [3], the Ki is more than 100 µM.
As for `NC(Cc1cc(Cl)c(Cl)c(-c2ccccc2O)c1)C(=O)O` (racemic), the result in test [1], in test [2] and in test [4] was inactive. Also, the IC50 in test [7] is 85 µM. Further, the Ki in test [3] was more than 100 µM.
As to `NC(Cc1cccc(Cc2ccc(C(=O)O)cc2)c1)C(=O)O` (racemic), the result in test [1], in test [2] and in test [4] was inactive. The same compound registered an IC50 in test [7] of more than 100 µM. For the same compound, the Ki in test [3] was not below 100 µM.
`NC(Cc1cc(Cl)c(Cl)c(-c2cccc(O)c2)c1)C(=O)O` (racemic): the outcome in test [1], in test [2] and in test [4] was inactive. The IC50 in test [7] was 4.6 µM. Also, in test [3], the Ki was more than 100 µM.
Regarding `N[C@@H](Cc1cccc(-c2cccc(C(=O)O)c2)c1)C(=O)O`, the outcome in test [1], in test [2] and in test [4] was inactive. Also, the Ki in test [3] stood at 4.08 µM.
In the case of `NC(Cc1cc(Cl)c(Cl)c(-c2ccc(C(=O)O)s2)c1)C(=O)O` (racemic), the outcome in test [1], in test [2] and in test [4] was inactive. The compound also displayed an IC50 in test [7] of 61 µM. Further, the Ki in test [3] is not below 100 µM.
For `NC(Cc1cc(Cl)c(Cl)c(-c2cccc(-c3nnn[nH]3)c2)c1)C(=O)O` (racemic), the result in test [1], in test [2] and in test [4] was inactive. In test [7], this compound displayed an IC50 of more than 100 µM. For the same compound, the Ki in test [3] was not below 100 µM.
For `NC(Cc1cccc(-c2cccc(C(=O)O)c2)c1)C(=O)O` (racemic), the result in test [1], in test [2] and in test [4] was inactive. Besides, the IC50 in test [7] is more than 100 µM. Moreover, in test [3], the Ki was found to be 7.9 µM.
On to `NC(Cc1cccc(Cc2cccc(C(=O)O)c2)c1)C(=O)O` (racemic), for which the result in test [1], in test [2] and in test [4] was inactive. The same compound registered an IC50 in test [7] of more than 100 µM. In test [3], the Ki amounted to 50 µM.
Consider `NC(Cc1cccc(-c2ccc(CC(=O)O)cc2)c1)C(=O)O` (stereo not drawn), for which the outcome in test [1], in test [2] and in test [4] was inactive. Besides, the IC50 in test [7] was more than 100 µM. Also, in test [3], the Ki is more than 100 µM.
